One assay deals with MCF-7. Nature of the assay: MTT cytotoxicity assay, MCF-7. It counts as cell-based. The settings on record: Homo sapiens, MCF7, read-out: IC50, μM MCF-7. The method, boiled down:
(§1)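 Cells came from the National Cancer Institute, Cairo, and were grown in RPMI-1640 with L-glutamine, 10% FBS and 1% penicillin-streptomycin at 37 °C, 5% CO2. Plated in triplicate in 96-well plates (5 × 10^4 cells). Next day, exposed to test compound at 0.01, 0.1, 1, 10 and 100 μM (48 h stated for MDA-MB-231 and MCF-10A). MTT added for 3 h; absorbance read; viability relative to control; IC50 derived.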
(In general: Tetrazolium dyes change colour on reduction, which living cells bring about.)

The subject of another assay is MDA-MB-231. As to the kind of experiment: MTT cytotoxicity assay, MDA-MB-231. It is filed as cell-based. To be noted: read-out: IC50, μM MDA-MB-231, average of three independent trials. The method, boiled down:
as §1

In the next assay the target is PARP-1 (Homo sapiens, UniProt P09874). As to the kind of experiment: PARP-1 enzyme inhibition assay. It counts as biochemical.
For another assay, the target named is EGFR (Homo sapiens, UniProt P00533). Nature of the assay: EGFR inhibition, ADP-Glo kinase assay. It counts as biochemical. A general note: ADP-Glo first removes unused ATP, then detects ADP through luciferase.
The next assay has as its system MCF-10A. Nature of the assay: MTT cytotoxicity assay, normal breast cells MCF-10A. It is filed as cell-based. To be noted: Homo sapiens. The procedure, abridged: as §1
The subject of assay [1] is MDA-MB-231 cells. Nature of the assay: RT-PCR gene expression of apoptosis-related genes. It counts as cell-based. To be noted: 8i at 0.12 μM, 48 h, untreated control = 1.
The subject of assay [2] is MDA-MB-231 cells. As to the kind of experiment: Annexin V/PI staining flow cytometry, apoptosis-necrosis assessment. It counts as cell-based. To be noted: 8i at 0.12 μM, 48 h. The method, boiled down: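 MDA-MB-231 cells seeded overnight in 6-well plates (3–5 × 10^5 cells/well), then exposed to test compound for 48 h. Stained 30 min in the dark in Annexin binding buffer (25 mM CaCl2, 1.4 M NaCl, 0.1 M Hepes/NaOH, pH 7.4) with Annexin V-FITC (1:100) and PI (10 μg mL−1). Analysed by flow cytometry: Q1 necrosis, Q2 late apoptosis, Q4 early apoptosis.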
Background: A flow cytometer gives signals particle by particle.

Assay [3] relates to MDA-MB-231 cells. Nature of the assay: DNA-aided cell cycle analysis by flow cytometry. It counts as cell-based. To be noted: 8i at 0.12 μM, 48 h; control 9.83%.
Where [4] appears, read: five concentrations, sigmoidal nonlinear regression.

PARP-1, sequence (P09874 whole entry): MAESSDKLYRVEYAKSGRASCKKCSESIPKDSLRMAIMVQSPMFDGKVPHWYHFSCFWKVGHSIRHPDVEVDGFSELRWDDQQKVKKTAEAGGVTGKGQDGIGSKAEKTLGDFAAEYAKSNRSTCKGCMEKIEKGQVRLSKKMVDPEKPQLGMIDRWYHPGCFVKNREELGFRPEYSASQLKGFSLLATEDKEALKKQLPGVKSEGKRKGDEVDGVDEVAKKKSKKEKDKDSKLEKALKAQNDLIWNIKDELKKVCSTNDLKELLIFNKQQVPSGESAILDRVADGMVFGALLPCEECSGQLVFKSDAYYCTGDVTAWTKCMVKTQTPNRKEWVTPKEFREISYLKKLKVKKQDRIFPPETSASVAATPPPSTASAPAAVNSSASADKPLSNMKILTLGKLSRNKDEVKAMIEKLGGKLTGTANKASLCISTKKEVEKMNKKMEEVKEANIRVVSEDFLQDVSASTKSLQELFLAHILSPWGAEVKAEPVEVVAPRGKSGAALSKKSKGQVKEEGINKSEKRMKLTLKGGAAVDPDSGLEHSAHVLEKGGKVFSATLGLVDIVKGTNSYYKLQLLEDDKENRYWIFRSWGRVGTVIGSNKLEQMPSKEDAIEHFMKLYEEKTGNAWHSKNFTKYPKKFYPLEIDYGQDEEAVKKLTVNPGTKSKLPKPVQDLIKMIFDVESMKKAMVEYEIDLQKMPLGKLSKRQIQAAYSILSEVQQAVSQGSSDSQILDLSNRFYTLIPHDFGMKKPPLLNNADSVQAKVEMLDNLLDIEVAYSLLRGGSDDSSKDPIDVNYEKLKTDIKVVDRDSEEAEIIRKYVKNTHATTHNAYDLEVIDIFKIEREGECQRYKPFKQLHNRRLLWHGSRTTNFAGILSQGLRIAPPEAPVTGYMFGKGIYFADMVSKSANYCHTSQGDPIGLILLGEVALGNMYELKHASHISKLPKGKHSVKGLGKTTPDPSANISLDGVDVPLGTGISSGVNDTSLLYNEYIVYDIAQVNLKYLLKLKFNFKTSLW
EGFR, sequence (P00533 25-1210): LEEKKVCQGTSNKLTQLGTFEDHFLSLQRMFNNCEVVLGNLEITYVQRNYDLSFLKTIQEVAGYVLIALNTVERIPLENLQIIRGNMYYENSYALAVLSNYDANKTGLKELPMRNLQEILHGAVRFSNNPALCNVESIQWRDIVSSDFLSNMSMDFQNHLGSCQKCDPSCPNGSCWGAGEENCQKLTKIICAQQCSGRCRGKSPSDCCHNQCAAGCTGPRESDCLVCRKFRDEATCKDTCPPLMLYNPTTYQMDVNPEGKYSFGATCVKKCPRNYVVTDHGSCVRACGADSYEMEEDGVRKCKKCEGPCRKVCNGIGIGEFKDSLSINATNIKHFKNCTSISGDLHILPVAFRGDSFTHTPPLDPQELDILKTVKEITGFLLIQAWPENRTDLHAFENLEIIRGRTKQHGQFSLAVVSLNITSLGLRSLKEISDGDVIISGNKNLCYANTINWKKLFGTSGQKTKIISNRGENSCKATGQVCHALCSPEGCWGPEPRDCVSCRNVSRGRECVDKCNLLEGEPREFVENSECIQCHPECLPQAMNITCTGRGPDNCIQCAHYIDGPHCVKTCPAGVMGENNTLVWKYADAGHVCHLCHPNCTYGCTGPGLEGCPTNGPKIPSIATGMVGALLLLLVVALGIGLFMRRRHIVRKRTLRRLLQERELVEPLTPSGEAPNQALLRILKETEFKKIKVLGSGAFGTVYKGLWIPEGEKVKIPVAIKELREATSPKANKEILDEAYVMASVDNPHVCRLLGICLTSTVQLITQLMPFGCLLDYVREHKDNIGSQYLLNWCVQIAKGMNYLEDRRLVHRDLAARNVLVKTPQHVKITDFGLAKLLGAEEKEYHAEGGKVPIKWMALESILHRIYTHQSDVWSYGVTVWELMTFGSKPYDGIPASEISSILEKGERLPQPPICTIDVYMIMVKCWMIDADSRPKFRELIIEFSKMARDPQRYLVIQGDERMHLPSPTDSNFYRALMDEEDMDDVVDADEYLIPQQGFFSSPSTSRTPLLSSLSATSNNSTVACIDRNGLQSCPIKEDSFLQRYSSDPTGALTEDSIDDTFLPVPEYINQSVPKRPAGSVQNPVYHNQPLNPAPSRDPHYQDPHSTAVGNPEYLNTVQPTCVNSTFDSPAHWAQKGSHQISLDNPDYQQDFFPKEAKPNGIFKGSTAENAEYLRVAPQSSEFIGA

Usually IC50 stands for the midpoint of a concentration-inhibition curve. Take `O=C(COc1ccc(-c2cnc3ccccc3n2)cc1)NCCCNC(=O)COc1ccc(-c2cnc3ccccc3n2)cc1` [10d, N,N′-(Propane-1,3-diyl)bis(2-(4-(quinoxalin-2-yl)phenoxy)acetamide)]: the IC50 was 23.2 µM in the assay with MCF-7 and not below 50 µM in the assay on MDA-MB-231.

Turning to `O=C(COc1ccccc1C1=Nn2c(nnc2-c2ccccc2)SC1)NCCCCNC(=O)COc1ccccc1C1=Nn2c(nnc2-c2ccccc2)SC1` [8k, N,N′-(Butane-1,4-diyl)bis(2-(2-(3-phenyl-7H-[1,2,4]triazolo[3,4-b][1,3,4]thiadiazin-6-yl)phenoxy)acetamide)], the IC50 in the assay on MCF-7 was 13.1 µM.

For `O=C(COc1ccc(C2=Nn3c(nnc3-c3ccccc3)SC2)cc1)NCCCNC(=O)COc1ccc(C2=Nn3c(nnc3-c3ccccc3)SC2)cc1` [8e, N,N′-(Propane-1,3-diyl)bis(2-(4-(3-phenyl-7H-[1,2,4]triazolo[3,4-b][1,3,4]thiadiazin-6-yl)phenoxy)acetamide)], the IC50 in the assay on MCF-7 was 12.7 µM.

Regarding `O=C(COc1ccc(C2=Nn3c(Cc4ccccc4)nnc3SC2)cc1)NCCNC(=O)COc1ccc(C2=Nn3c(Cc4ccccc4)nnc3SC2)cc1` [8b, N,N′-(Ethane-1,2-diyl)bis(2-(4-(3-benzyl-7H-[1,2,4]triazolo[3,4-b][1,3,4]thiadiazin-6-yl)phenoxy)acetamide)], the IC50 in the assay on MCF-7 came to 26.1 µM.

`O=C(COc1ccccc1-c1cnc2ccccc2n1)NCCNC(=O)COc1ccccc1-c1cnc2ccccc2n1` [10c, N,N′-(Ethane-1,2-diyl)bis(2-(2-(quinoxalin-2-yl)phenoxy)acetamide)]: the IC50 with MCF-7 was 7.61 µM.

Consider `O=C(COc1ccccc1C1=Nn2c(nnc2-c2ccccc2)SC1)NCCCNC(=O)COc1ccccc1C1=Nn2c(nnc2-c2ccccc2)SC1` [8g, N,N′-(Propane-1,3-diyl)bis(2-(2-(3-phenyl-7H-[1,2,4]triazolo[3,4-b][1,3,4]thiadiazin-6-yl)phenoxy)acetamide)], for which the IC50 in the assay with MCF-7 turned out to be 11.2 µM.

`Cc1cc2ncc(-c3ccc(OCC(=O)NCCNC(=O)COc4ccc(-c5cnc6cc(C)c(C)cc6n5)cc4)cc3)nc2cc1C` [10b, N,N′-(Ethane-1,2-diyl)bis(2-(4-(6,7-dimethylquinoxalin-2-yl)phenoxy)acetamide)]: the IC50 in the assay with MCF-7 was not below 50 µM.

With `Cc1nnc2n1N=C(c1ccccc1OCC(=O)NCCNC(=O)COc1ccccc1C1=Nn3c(C)nnc3SC1)CS2` [8d, N,N′-(Ethane-1,2-diyl)bis(2-(2-(3-methyl-7H-[1,2,4]triazolo[3,4-b][1,3,4]thiadiazin-6-yl)phenoxy)acetamide)], the IC50 came out at 2.14 µM with MCF-7, 0.0199 µM against PARP-1, 0.124 µM against EGFR and 0.421 µM in the assay on MDA-MB-231. Also, the “IC50, nM PARP-1” value on PARP-1 (setting [4]) is listed as “poor inhibitory activities”. Also, at EGFR (setting [4]), the “IC50, nM EGFR” value is given as “poor inhibitory activities”.

As for `Cc1cc2ncc(-c3ccccc3OCC(=O)NCCCCNC(=O)COc3ccccc3-c3cnc4cc(C)c(C)cc4n3)nc2cc1C` [10e, N,N′-(Butane-1,4-diyl)bis(2-(2-(6,7-dimethylquinoxalin-2-yl)phenoxy)acetamide)], the IC50 with MCF-7 came out at 31.2 µM.

With `O=C(COc1ccccc1C1=Nn2c(Cc3ccccc3)nnc2SC1)NCCCNC(=O)COc1ccccc1C1=Nn2c(Cc3ccccc3)nnc2SC1` [8h, N,N′-(Propane-1,3-diyl)bis(2-(2-(3-benzyl-7H-[1,2,4]triazolo[3,4-b][1,3,4]thiadiazin-6-yl)phenoxy)acetamide)], the values for the IC50 in the assay with MCF-7 and in the assay with MDA-MB-231 were 21.1 µM and not below 50 µM, respectively.

`O=C(COc1ccc(C2=Nn3c(nnc3-c3ccccc3)SC2)cc1)NCCNC(=O)COc1ccc(C2=Nn3c(nnc3-c3ccccc3)SC2)cc1` [8a, N,N′-(Ethane-1,2-diyl)bis(2-(4-(3-phenyl-7H-[1,2,4]triazolo[3,4-b][1,3,4]thiadiazin-6-yl)phenoxy)acetamide)]: in the assay on MCF-7, the IC50 is not below 50 µM.

As for `O=C(COc1ccc(-c2cnc3ccccc3n2)cc1)NCCNC(=O)COc1ccc(-c2cnc3ccccc3n2)cc1` [10a, N,N′-(Ethane-1,2-diyl)bis(2-(4-(quinoxalin-2-yl)phenoxy)acetamide)], the IC50 with MCF-7 is 32 µM; in the assay with MDA-MB-231, not below 50 µM.

In the case of `C#Cc1cccc(Nc2ncnc3cc(OCCOC)c(OCCOC)cc23)c1` [Erlotinib, reference compound], the IC50 in the assay with MCF-7 stood at 0.32 µM.

With `O=C(COc1ccc(C2=Nn3c(nnc3-c3ccccc3)SC2)cc1)NCCCCNC(=O)COc1ccc(C2=Nn3c(nnc3-c3ccccc3)SC2)cc1` [8j, N,N′-(Butane-1,4-diyl)bis(2-(4-(3-phenyl-7H-[1,2,4]triazolo[3,4-b][1,3,4]thiadiazin-6-yl)phenoxy)acetamide)], in the assay with MCF-7, the IC50 came to 14.9 µM.

Consider `O=C(COc1ccccc1C1=Nn2cnnc2SC1)NCCCCNC(=O)COc1ccccc1C1=Nn2cnnc2SC1` [8l, N,N′-(Butane-1,4-diyl)bis(2-(2-(7H-[1,2,4]triazolo[3,4-b][1,3,4]thiadiazin-6-yl)phenoxy)-acetamide)], for which the IC50 was 5.31 µM in the assay on MCF-7, 0.00687 µM against PARP-1 and 0.0789 µM at EGFR.

For orientation: inhibition means how much of the control response was suppressed. `Cc1nnc2n1N=C(c1ccccc1OCC(=O)NCCCNC(=O)COc1ccccc1C1=Nn3c(C)nnc3SC1)CS2` [8i, N,N′-(Propane-1,3-diyl)bis(2-(2-(3-methyl-7H-[1,2,4]triazolo[3,4-b][1,3,4]thiadiazin-6-yl)phenoxy)acetamide)]: in the assay on MCF-10A (48 h, read-out: IC50 MCF-10A), the IC50 amounted to 52.4 µM. Besides, the inhibition at 100 µM in the assay with MCF-10A (read-out: cell inhibition) was approximately 90%. Further, in the assay with MCF-7, the IC50 was determined as 1.31 µM. Moreover, in the assay with MDA-MB-231 cells [1] (decrease), the “Bcl-2 gene level, fold change” value was 0.35 fold. Besides, in the assay with MDA-MB-231 cells [1] (increase), the “Bax gene level, fold change” value is 4.46 fold; the “P53 gene level, fold change” value is given as 4.8 fold; the “caspase-3 gene level, fold change” value was 3.9 fold; the “caspase-8 gene level, fold change” value amounted to 6.36 fold. For the same molecule, in the assay with MDA-MB-231 cells [1] (increase), the “caspase-9 gene level, fold change” value is on record as 2.9 fold. The IC50 against EGFR was 0.0647 µM. For the same molecule, in the assay with MDA-MB-231 cells [2], the “necrosis, fold compared to control” value amounted to 3.14 fold and the “total apoptosis, fold compared to control” value was found to be 38 fold. Moreover, the “late apoptosis (Q2)” value in the assay with MDA-MB-231 cells [2] (control 0.18%) is 19.51%. The “early apoptosis (Q4)” value with MDA-MB-231 cells [2] (control 0.63%) turned out to be 11.23%. The “total apoptotic cell death” value in the assay with MDA-MB-231 cells [2] (control 0.81%) is listed as 30.74%. Also, in the assay on MDA-MB-231 cells [2] (control 1.3%), the “necrosis (Q1)” value came out at 4.08%. Further, the “cell population at G2/M” value with MDA-MB-231 cells [3] was found to be 24.04%.

For the molecule `O=C(COc1ccccc1C1=Nn2c(nnc2-c2ccccc2)SC1)NCCNC(=O)COc1ccccc1C1=Nn2c(nnc2-c2ccccc2)SC1` [8c, N,N′-(Ethane-1,2-diyl)bis(2-(2-(3-phenyl-7H-[1,2,4]triazolo[3,4-b][1,3,4]thiadiazin-6-yl)phenoxy)acetamide)], the IC50 in the assay with MCF-7 turned out to be 16.1 µM.

Take `Cc1nnc2n1N=C(c1ccc(OCC(=O)NCCCNC(=O)COc3ccc(C4=Nn5c(C)nnc5SC4)cc3)cc1)CS2` [8f, N,N′-(Propane-1,3-diyl)bis(2-(4-(3-methyl-7H-[1,2,4]triazolo[3,4-b][1,3,4]thiadiazin-6-yl)phenoxy)acetamide)]: the IC50 in the assay on MCF-7 is 7.12 µM.

The values above are taken from paper PMC9389373 (RSC Advances, 2022).
